From ChEMBL document CHEMBL4765236, “Insights into the Antimicrobial Activity and Cytotoxicity of Engineered α-Helical Peptide Amphiphiles” (J Med Chem, 2016)
Active and inactive are the calls of the source. The calls are words filed in the database; no cut-off is given here.

Key:
Escherichia coli [1] = test: Antibacterial activity against Escherichia coli ATCC 35150 assessed as bacterial growth inhibition incubated for 18 to 24 hrs by microtiter broth dilution method; format: functional; details: time 18-24 hrs
Procedure, shortened: (§1)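 Log-phase cells (grown overnight at 37 °C, subcultured in MHB) diluted to 10^5 CFU/mL in MHB and mixed 1:1 with serial peptide dilutions prepared in 0.01% acetic acid/0.2% BSA. Incubated 37 °C for 18-24 h. MIC is the lowest concentration giving no growth by OD492. Reported as the average of 3-5 independent experiments.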

[2] = test system: Salmonella enterica subsp. enterica serovar Paratyphi B; test: Antibacterial activity against Salmonella paratyphi B CICC 21495 assessed as bacterial growth inhibition incubated for 18 to 24 hrs by microtiter broth dilution method; format: functional; details: time 18-24 hrs
Procedure, shortened: (§2)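 Log-phase bacteria grown at 37 °C in MHB, diluted to 10^5 CFU/mL, mixed 1:1 with serial peptide dilutions (peptide diluted in 0.01% acetic acid, 0.2% BSA); 37 °C for 18-24 h. MIC read by OD492 as lowest concentration giving no growth; mean of 3-5 independent experiments.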

Vibrio parahaemolyticus = test: Antibacterial activity against Vibrio parahaemolyticus CICC 21617 assessed as bacterial growth inhibition incubated for 18 to 24 hrs by broth dilution method; format: functional; details: time 18-24 hrs; procedure, shortened: as §1
Listeria monocytogenes [3] = test: Antibacterial activity against Listeria monocytogenes CICC 21662 assessed as bacterial growth inhibition incubated for 18 to 24 hrs by microtiter broth dilution method; format: functional; details: time 18-24 hrs; procedure, shortened: as §1
Listeria monocytogenes [4] = test: Antibacterial activity against Listeria monocytogenes CICC 21633 assessed as bacterial growth inhibition incubated for 18 to 24 hrs by microtiter broth dilution method; format: functional; details: time 18-24 hrs; procedure, shortened: as §1
Micrococcus luteus = test: Antibacterial activity against Micrococcus luteus CMCC 28001 assessed as bacterial growth inhibition incubated for 18 to 24 hrs by microtiter broth dilution method; format: functional; details: time 18-24 hrs; procedure, shortened: as §1
Pseudomonas fluorescens = test: Antibacterial activity against Pseudomonas fluorescens CICC 21620 assessed as bacterial growth inhibition incubated for 18 to 24 hrs by microtiter broth dilution method; format: functional; details: time 18-24 hrs; procedure, shortened: as §1
Staphylococcus aureus [5] = test: Antibacterial activity against methicillin resistant Staphylococcus aureus ATCC 43300 assessed as bacterial growth inhibition incubated for 18 to 24 hrs by microtiter broth dilution method; format: functional; details: time 18-24 hrs; procedure, shortened: as §2
Erythrocyte [6] = test: Hemolytic activity against human red blood cells assessed as concentration required to cause 10% hemoglobin release measured after 1 hr by microplate reader analysis; format: ADME, cell-based
Procedure, shortened: (§3)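 Fresh heparinized human RBCs washed three times in 10 mM PBS pH 7.4 and resuspended to about 1% (v/v) (5.4 × 10^8 cells/mL). Mixed 1:1 with peptide in PBS for 1 h at 37 °C, then centrifuged. Supernatant hemoglobin read at A540. PBS set as 0% and 0.1% Triton X-100 as 100% hemolysis. MHC is the concentration causing 10% hemolysis.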

[7] = Therapeutic index, ratio of MHC10 for human RBC to geometric mean of peptide MIC for Escherichia coli O157:H7 CICC 21530; format: toxicity; details: human red blood cells (RBC), pooled result: one value given for 11 cell lines, strains, targets or settings, read-out: TI
Procedure, shortened: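 Therapeutic index = MHC (peptide concentration giving 10% hemolysis of human RBCs, 1 h, 37 °C, A540) divided by geometric mean of MICs from broth microdilution (10^5 CFU/mL in MHB, 37 °C, 18-24 h, OD492).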

Escherichia coli [8] = test: Antibacterial activity against Escherichia coli O157:H7 CICC 21530 assessed as bacterial growth inhibition incubated for 18 to 24 hrs in presence of 4.5 mM KCl by microtiter broth dilution method (reference value: 0.85 to > 71.5 uM); format: functional; details: time 18-24 hrs
Escherichia coli [9] = test: Antibacterial activity against Escherichia coli O157:H7 CICC 21530 assessed as bacterial growth inhibition incubated for 18 to 24 hrs in presence of 6 mM NH4Cl by microtiter broth dilution method (reference value: 0.85 to > 71.5 uM); format: functional; details: time 18-24 hrs
Escherichia coli [10] = test: Antibacterial activity against Escherichia coli O157:H7 CICC 21530 assessed as bacterial growth inhibition incubated for 18 to 24 hrs in presence of 2 mM CaCl2 by microtiter broth dilution method (reference value: 0.85 to > 71.5 uM); format: functional; details: time 18-24 hrs
Escherichia coli [11] = test: Antibacterial activity against Escherichia coli O157:H7 CICC 21530 assessed as bacterial growth inhibition incubated for 18 to 24 hrs in presence of 4 mM FeCl3 by microtiter broth dilution method (reference value: 0.85 to > 71.5 uM); format: functional; details: time 18-24 hrs
Cell membrane = test: Induction of inner membrane permeabilization in Escherichia coli O157:H7 CICC 21530 assessed as cytoplasmic beta-galactosidase release at 1 times MIC using ONPG as substrate by […]; format: subcellular
RAW264.7 [12] = test: Antiinflammatory activity against mouse RAW264.7 cells assessed as inhibition of LPS-induced nitric oxide production measured after 24 hrs by Griess reagent based ELISA; format: functional, cell-based; details: dose 0.5-64 µM
Procedure, shortened: (§4)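 RAW264.7 cells plated at 1-2 × 10^5 cells/mL and stimulated with 500 ng/mL LPS with or without peptide (0.5-64 µM) for 24 h at 37 °C. Controls were untreated cells and LPS alone. TNF-α in the supernatant measured by ELISA. NO measured by Griess reagent (1% sulfanilamide, 0.1% naphthylethylenediamine, 5% phosphoric acid).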

RAW264.7 [13] = test: Antiinflammatory activity against mouse RAW264.7 cells assessed as inhibition of LPS-induced TNF-alpha production at 0.5 to 64 uM measured after 24 hrs by […] ELISA; format: functional, cell-based; details: dose 0.5-64 µM; procedure, shortened: as §4
HepG2 = test: Cytotoxicity against human HepG2 cells assessed as reduction in cell viability incubated for 24 hrs by MTT assay; format: functional, cell-based
Procedure, shortened: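 HepG2 survival measured by MTT assay over a peptide range of 0.25-64 µM.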

Staphylococcus aureus [14] = test: Antibacterial activity against Staphylococcus aureus ATCC 29213 assessed as bacterial growth inhibition incubated for 18 to 24 hrs in presence of 150 mM NaCl by microtiter broth dilution method (reference value: 0.43 to > 71.5 uM); format: functional; details: time 18-24 hrs
Staphylococcus aureus [15] = test: Antibacterial activity against Staphylococcus aureus ATCC 29213 assessed as bacterial growth inhibition incubated for 18 to 24 hrs in presence of 1 mM MgCl2 by microtiter broth dilution method (reference value: 0.43 to > 71.5 uM); format: functional; details: time 18-24 hrs
Staphylococcus aureus [16] = test: Antibacterial activity against Staphylococcus aureus ATCC 29213 assessed as bacterial growth inhibition incubated for 18 to 24 hrs in presence of 2 mM CaCl2 by microtiter broth dilution method (reference value: 0.43 to > 71.5 uM); format: functional; details: time 18-24 hrs
Staphylococcus aureus [17] = test: Antibacterial activity against Staphylococcus aureus ATCC 29213 assessed as bacterial growth inhibition incubated for 18 to 24 hrs in presence of […] by microtiter broth dilution method (reference value: 0.43 to > 71.5 uM); format: functional; details: time 18-24 hrs
Escherichia coli [18] = test: Bactericidal activity against Escherichia coli O157:H7 CICC 21530 assessed as bacterial killing at 1 times MIC by time kill assay; format: functional, organism-based; details: time 1085.0 min, TDE = time-dependent effect
Erythrocyte [19] = test: Hemolytic activity against human red blood cells assessed as hemoglobin release at 64 uM measured after 1 hr by microplate reader analysis; format: ADME, cell-based; procedure, shortened: as §3

Row | Substance | MIC (Escherichia coli [1]) | MIC [2] | MIC (Vibrio parahaemolyticus) | MIC (Listeria monocytogenes [3]) | MIC (Listeria monocytogenes [4]) | MIC (Micrococcus luteus) | MIC (Pseudomonas fluorescens) | MIC (Staphylococcus aureus [5]) | MHC10 (Erythrocyte [6]) | selectivity ratio [7] | MIC (Escherichia coli [8]) | MIC (Escherichia coli [9]) | MIC (Escherichia coli [10]) | MIC (Escherichia coli [11]) | Activity (Cell membrane) | Activity (RAW264.7 [12]) | Activity (RAW264.7 [13]) | Activity (HepG2) | MIC (Staphylococcus aureus [14]) | MIC (Staphylococcus aureus [15]) | further results
1 | H-WGEAFSAGVHRLANGGNG-NH2 | > 71.2 µM | > 71.2 µM | > 71.2 µM | > 71.2 µM | > 71.2 µM | > 71.2 µM | > 71.2 µM | > 71.2 µM | > 71.15 µM | 1 | > 71.2 µM | > 71.2 µM | > 71.2 µM | > 71.2 µM | inactive | Dose-dependent effect | Active | Dose-dependent effect | > 71.2 µM | > 71.2 µM | MIC (Staphylococcus aureus [16]): > 71.2 µM; MIC (Staphylococcus aureus [17]): > 71.2 µM; Activity (Escherichia coli [18]): Tde; Activity (Erythrocyte [19]): Non-Toxic
2 | H-WGRAFRRGVRRLARGGRR-NH2 | 29.3 µM | 3.67 µM | 29.3 µM | 7.33 µM | 7.33 µM | 7.33 µM | 29.3 µM | 14.7 µM | > 58.64 µM | 7.51 | 3.67 µM | 3.67 µM | 7.33 µM | > 58.6 µM | inactive | Dose-dependent effect | Active | Dose-dependent effect | 14.7 µM | 3.67 µM | MIC (Staphylococcus aureus [16]): 7.33 µM; MIC (Staphylococcus aureus [17]): > 58.6 µM; Activity (Escherichia coli [18]): Tde; Activity (Erythrocyte [19]): Non-Toxic
3 | H-WGRAFRRLVRRLARGLRR-NH2 | 13.9 µM | 6.97 µM | 13.9 µM | 1.74 µM | 1.74 µM | 27.9 µM | 55.8 µM | 6.97 µM | > 55.78 µM | 10.3 | 3.49 µM | 3.49 µM | 13.9 µM | > 55.8 µM | inactive | Dose-dependent effect | Active | Dose-dependent effect | 6.97 µM | 1.74 µM | MIC (Staphylococcus aureus [16]): 3.49 µM; MIC (Staphylococcus aureus [17]): > 55.8 µM; Activity (Escherichia coli [18]): Tde; Activity (Erythrocyte [19]): Non-Toxic
4 | H-WGRAFSAGVHRLANGGNG-NH2 | > 70.1 µM | > 70.1 µM | > 70.1 µM | > 70.1 µM | > 70.1 µM | > 70.1 µM | > 70.1 µM | > 70.1 µM | > 70.09 µM | 1 | > 70.1 µM | > 70.1 µM | > 70.1 µM | > 70.1 µM | inactive | Dose-dependent effect | Active | Dose-dependent effect | > 70.1 µM | > 70.1 µM | MIC (Staphylococcus aureus [16]): > 70.1 µM; MIC (Staphylococcus aureus [17]): > 70.1 µM; Activity (Escherichia coli [18]): Tde; Activity (Erythrocyte [19]): Non-Toxic
5 | H-WGRAFSAGVHRLARGGRG-NH2 | > 67 µM | > 67 µM | > 67 µM | 33.5 µM | 67 µM | > 67 µM | > 67 µM | > 67 µM | > 67.01 µM | 1.55 | 4.19 µM | 8.35 µM | > 67 µM | > 67 µM | inactive | Dose-dependent effect | Active | Dose-dependent effect | > 67 µM | > 67 µM | MIC (Staphylococcus aureus [16]): > 67 µM; MIC (Staphylococcus aureus [17]): > 67 µM; Activity (Escherichia coli [18]): Tde; Activity (Erythrocyte [19]): Non-Toxic
6 | H-WGRAFSRGVRRLARGGRG-NH2 | 31.8 µM | 15.9 µM | > 63.5 µM | 15.9 µM | 31.8 µM | > 63.5 µM | > 63.5 µM | > 63.5 µM | > 63.54 µM | 4.26 | 3.97 µM | 7.94 µM | 15.9 µM | > 63.5 µM | inactive | Dose-dependent effect | Active | Dose-dependent effect | > 63.5 µM | > 63.5 µM | MIC (Staphylococcus aureus [16]): > 63.5 µM; MIC (Staphylococcus aureus [17]): > 63.5 µM; Activity (Escherichia coli [18]): Tde; Activity (Erythrocyte [19]): Non-Toxic
